# High-throughput results from PubChem.
# In the library only some 3.4% were active in any assay of this set; here they are far more common.
# A3G deaminase: APOBEC3G (human) deaminase inhibition | Q9HC16 | recombinant A3G, ssDNA deamination FAM/TAMRA fluorescence | inhibition, % at 20 µM | 330,000 compounds, 0.28% hits;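 active means inhibition of at least 40% at 20 µM, with no more than 30% in the related APOBEC3A deaminase screen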
# Target sequence (Q9HC16 whole entry, looked up): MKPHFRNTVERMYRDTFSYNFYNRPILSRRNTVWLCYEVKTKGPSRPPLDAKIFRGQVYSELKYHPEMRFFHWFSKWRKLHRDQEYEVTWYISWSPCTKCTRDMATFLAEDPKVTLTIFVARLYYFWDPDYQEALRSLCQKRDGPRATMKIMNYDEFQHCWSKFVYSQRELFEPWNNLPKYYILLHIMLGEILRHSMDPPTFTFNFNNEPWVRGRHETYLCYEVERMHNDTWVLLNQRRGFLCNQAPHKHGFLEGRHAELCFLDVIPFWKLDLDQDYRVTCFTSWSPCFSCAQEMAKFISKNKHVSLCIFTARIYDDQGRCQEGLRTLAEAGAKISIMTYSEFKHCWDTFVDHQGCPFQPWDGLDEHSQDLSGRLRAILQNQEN
# Arr AP2 block: inhibitors of human beta-arrestin and AP2 interaction; FITC-arrestin peptide / GST-AP2 beads, flow cytometry; AP2 beta2 appendage carries R879A mutation; AID 504490; inhibition, % at 10 µM; 340,000 compounds, 0.31% hits;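 active means inhibition above a set limit, near 3 SD of compounds lacking own fluorescence, cut at about 54% in these data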
#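 Assay system: GST-AP2 R879A bound to glutathione beads, E. coli-expressed; Medium: PBS with 0.05% Tween 20 and 0.1% BSA; Also added: fluorescein-tagged arrestin peptide at 50 nM final; Timing: 12 min plus 1 h, RT; Measured by: flow cytometry, FL1 (488/535 nm); Evaluation: percent drop in bead-associated FITC signal.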
# AHR act: activators of human aryl hydrocarbon receptor. P35869. AHR-responsive luciferase reporter cells, luminescence. activation, % at 5 µM. 320,000 compounds, 2.5% hits. AID 2796; in the data active means activation above about 47%
# PolyA inh: yeast polyadenylation inhibition | S. cerevisiae SKY197-pL101 polyadenylation reporter, beta-gal luminescence; efflux-impaired pdr1/pdr3 knockout yeast; score 100 = 6 SD above DMSO | activity score, % at 12 µM | 300,000 compounds, 0.02% hits | AID 1875;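 active means lowest replicate activity score at least 50, where 100 means six control SD above control mean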;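 further: yeast exposed to compound for 9 h at 30 °C; higher score means more reporter readthrough which indicates perturbed polyadenylation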
# APOBEC3A inh: inhibitors of human APOBEC3A DNA deaminase; AID 493011; recombinant A3A, FAM/TAMRA ssDNA deamination fluorescence; 330,000 compounds, 0.41% hits; P31941; inhibition, % at 20 µM;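 active means at least 40% inhibition at 20 µM here, with at most 30% in a related deaminase screen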
# Target sequence (P31941 whole entry, looked up): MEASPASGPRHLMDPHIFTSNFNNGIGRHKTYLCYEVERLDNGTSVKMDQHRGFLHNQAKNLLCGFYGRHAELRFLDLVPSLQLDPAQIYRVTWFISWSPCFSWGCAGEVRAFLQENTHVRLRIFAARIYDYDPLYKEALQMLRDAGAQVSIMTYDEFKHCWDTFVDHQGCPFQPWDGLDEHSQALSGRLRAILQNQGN
# UCH37 inh: blocks the human deubiquitinase UCH37; purified proteasome/UCH37, Ub-AMC cleavage fluorescence; inhibition, % (concentration not given with the values); 330,000 compounds, 0.33% hits;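 active means mean inhibition over replicate wells above about 20%, limit read from the data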
#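 Reagent: Ub-AMC substrate; assay system: Proteasome-associated human UCH37 deubiquitinase; controls: no-proteasome and no-compound wells; read-out: % inhibition of Ub-AMC cleavage fluorescence; timing: 30 min preincubation with enzyme, 25 min cleavage at room temperature; signal: AMC fluorescence from Ub-AMC cleavage, excitation 355 nm, emission 460 nm; buffer or medium: Tris-HCl pH 7.4 plus ovalbumin, ATP-MgCl2, DTT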
# A number is an active result; – = inactive; · = no result given.
SMILES,A3G deaminase,Arr AP2 block,AHR act,PolyA inh,APOBEC3A inh,UCH37 inh
CCOC(=O)c1c(-c2ccc(OC)cc2)csc1N=CN(C)C,·,·,·,·,·,–
Cc1cc(C)n2[nH]c(=O)c(N=Nc3ccccc3)c2n1,–,–,–,–,–,–
CC1(C)COC(/C=C/c2ccc([N+](=O)[O-])cc2)=N1,·,–,50,–,·,–
O=C(Nc1ccc(-c2nc3ccccc3o2)cc1)c1ccc(N2CCOCC2)c([N+](=O)[O-])c1,–,–,54,–,–,–
CCn1c2ccccc2c2cc(NC(C)=O)ccc21,–,–,50.5,–,–,–
O=C1Nc2ccccc2C1=Nc1sc2c(c1C(=O)Nc1ccccc1)CCCC2,·,·,·,·,·,–
CCOC(=O)c1ccc(N=c2sc(C(=O)OC)cc(=O)n2Cc2ccc3c(c2)OCO3)cc1,–,–,–,–,–,–
CC12CCC(CC1=N/N=C1/NC(=O)/C(=C\c3cccc(Br)c3)S1)C2(C)C (stereo not drawn),·,·,·,·,·,–
Cc1cc(C(=O)NN=Cc2c(C)nn(-c3ccccc3)c2C)n[nH]1,·,·,·,·,·,–
Cc1[nH]c2ccccc2c1/C=N\NC(=O)CNc1ccc2c(c1)OCO2,–,–,68,–,–,·
COc1ccc(S(=O)(=O)Nc2c(C(=O)O)[nH]c3ccccc23)cc1OC,–,–,55,–,–,–
COc1ccccc1N1CSC2=C(C#N)C(c3ccc(SC)cc3)CC(=O)N2C1 (stereo not drawn),–,–,–,–,–,–
COc1cccc(-c2nc(-c3ccccn3)no2)c1,–,·,64,–,–,–
O=C(CNC(=O)C1COc2ccccc2O1)NN=Cc1cc(Br)c(O)c(Br)c1 (stereo not drawn),·,·,·,·,·,–
O=S(=O)(O)c1cccc(N=Nc2c(O)ccc3ccccc23)c1,–,–,–,–,–,22
COC(=O)Nc1nnc(-c2ccccc2Cl)s1,–,–,55,–,–,–
CC1=NN(C(N)=S)C(=O)C1N=Nc1ccc(C)cc1C (stereo not drawn),–,·,67,–,–,–
O=C(Nc1ccc2c(c1)OCO2)c1noc2c1CCCC2,–,–,55.0,–,–,–
CC(=O)C(=NNc1ccccc1)Oc1ccc([N+](=O)[O-])cc1,·,·,·,·,·,–
COc1ccccc1C(=O)N/N=C/c1ccc2c(c1)OCO2,–,–,50,–,–,·
CC(=NNC(=O)c1cccs1)c1c(O)cc(C)oc1=O,·,·,·,·,·,–
O=C(Nc1ccccc1O)c1ccc([N+](=O)[O-])cc1,–,–,70.3,–,–,–
CN(C)CCNc1oc(-c2cccc(Cl)c2)nc1C#N,–,–,78,–,–,–
COc1ccc(OC)c(CCNC(=O)CC2Oc3ccccc3NC2=O)c1 (stereo not drawn),–,–,52.3,–,–,–
O=C(CSc1nnc(SCc2ccccc2)s1)NN=Cc1c[nH]c2ccccc12,·,·,·,·,·,–
SMILES,A3G deaminase,Arr AP2 block,AHR act,PolyA inh,APOBEC3A inh,UCH37 inh
O=C(/C=C/c1ccc(Cl)c([N+](=O)[O-])c1)NCc1cccnc1,–,–,60,–,–,·
NC(=NOC(=O)c1cccc2ccccc12)c1cccc([N+](=O)[O-])c1,·,·,·,·,·,–
COc1ccc(C=NNC(=O)CNS(=O)(=O)c2ccc(C)cc2)cc1,·,·,·,·,·,–
COc1ccc2c(c1)CCC1C2=NN(/C(C)=C\C(C)=O)C1c1ccc(F)cc1 (stereo not drawn),–,–,60,–,–,–
CCOc1ccccc1C(=O)NN=Cc1coc2ccc(C)cc2c1=O,·,·,·,·,·,–
CCOC(=O)c1ccc(C=NO)[n+](Cc2ccccc2)c1,·,·,·,·,·,–
CCCCCCSc1ccc(-c2nc3ccc(Cl)cn3c2NCCCC)cc1OC,–,–,–,·,–,–
COc1ccc([N+](=O)[O-])cc1NC(=O)CSc1nccc(C)n1,–,–,69,–,–,–
Cc1sc2nc(CSCC(=O)Nc3ccc(C(F)(F)F)cc3)[nH]c(=O)c2c1C,–,–,58.9,·,–,–
CC(=NNC(=O)C1(C)NC(C)(C)Cc2ccccc21)c1ccccc1 (stereo not drawn),·,·,·,·,·,–
COc1cc(C=NNC(=O)c2ccc3c(c2)OCO3)ccc1O,·,·,·,·,·,–
O=C(NCCCO)/C(=C/c1ccc(-c2cccc([N+](=O)[O-])c2)o1)NC(=O)c1ccccc1,–,–,–,–,–,21.7
Cc1sc2nc(SCC(=O)N3CCCCC3)[nH]c(=O)c2c1C,–,–,–,–,–,–
O=[N+]([O-])c1ccc(Cl)c(C=NN2CCN(Cc3ccccc3)CC2)c1,·,·,·,·,·,–
O=C1N=C(N2CCOCC2)S/C1=C\c1ccc(-c2ccccc2Cl)o1,–,–,50,–,–,–
Cc1ccc(C(=O)O/N=C(\N)c2ccc(Br)cc2)cc1C,–,–,–,–,–,–
N#CCSc1ccsc1C(=O)Nc1ccc(F)cc1,–,–,50,–,–,–
CN1CCN(C(=O)/C(=C/c2cn(C)c3ccccc23)NC(=O)c2ccccc2)CC1,–,–,50,–,–,–
CCOC(=O)c1c(N=CC2=C(O)CCCC2=O)sc2c1CCCC2,·,·,·,·,·,–
CCCCOc1ncnc2c1[nH]c1ccccc12,–,–,50,–,–,–
COc1cccc(/C=N/Nc2ncnc3scc(-c4ccccc4)c23)c1OC,–,–,53,–,–,·
CCCCCCCCCCCCCCCC[N+](C)(C)CCN(Cc1ccc(OC)cc1)c1ncccn1,–,–,–,·,–,27
CON=Cc1ccc(N2CCN(C(=O)c3ccc(C)cc3)CC2)c([N+](=O)[O-])c1,·,·,·,·,·,–
Cc1sc(N/N=C/C=C/c2ccccc2)nc1-c1ccccc1,–,–,73,–,–,·
Cc1cc(C)nc(NN=C/C=C/c2ccccc2)n1,·,·,·,·,·,–
SMILES,A3G deaminase,Arr AP2 block,AHR act,PolyA inh,APOBEC3A inh,UCH37 inh
COc1ccc(-c2[nH]c(-c3cccc(OC)c3)nc2SCC(=O)NCc2ccco2)cc1,–,–,77,·,–,–
COc1cccc(Nc2nc(-c3ccc(O)cc3)cs2)c1,–,–,53.8,–,–,–
O=C(NN=Cc1ccco1)c1cc(-c2cccs2)[nH]n1,·,·,·,·,·,–
CCN(CC)c1ccc(C(=C2C=CC(=[N+](CC)CC)C=C2)c2ccc(N(CC)CC)cc2)cc1,·,90.2,·,·,·,–
Cn1c(=O)n(C)c2cc(NC(=O)c3ccc(F)cc3)c(Br)cc21,–,–,–,–,–,–
Cc1ccc2nc(SCC(=O)NCC3CCCO3)c(C#N)cc2c1 (stereo not drawn),–,–,–,–,–,–
CC(=NNC=O)c1ccncc1,·,·,·,·,·,–
O=C(c1cccn2c(=O)c3cc(Cl)ccc3nc12)N1CCN(Cc2ccc3c(c2)OCO3)CC1,–,–,70,–,–,–
CCn1cc(/C=N\NC(=O)c2ccc3c(c2)c(C)c(C)n3Cc2ccccc2)c(C)n1,–,–,–,–,–,·
Cc1cc(OCC(=O)NCc2ccncc2)c2c(C)cc(=O)oc2c1,–,–,61,–,–,–
Nc1c(Cl)c(Cl)nc(C(=O)N/N=C/c2ccco2)c1Cl,–,–,53,–,–,·
CC(C)=CCC/C(C)=C/COc1c2occc2cc2ccc(=O)oc12,–,–,69,·,–,–
COc1cc(/C=N/NC(=O)c2cc(-c3ccc4c(c3)OCO4)n[nH]2)ccc1O,–,–,128,–,–,·
N/C(=N\OC(=O)c1cccc2ccccc12)c1ccncc1,–,–,67.2,–,–,–
COc1ccc(OC)c(N/C(N)=N/c2nc(C)cc(C)n2)c1,–,–,66,–,–,–
O=C(NC1CCCCC1)c1ccc(-c2ccccc2[N+](=O)[O-])o1,–,–,59,–,–,–
FC(F)(F)c1nc(N2CCN(c3ccccc3)CC2)nc2c1CCCCC2,–,–,65,–,–,–
COc1cc2c(-c3ccccc3)c(C)oc2cc1C=NNC(N)=S,·,·,·,·,·,–
